{"data": "Results pooled from the literature", "target": "Glycogen synthase kinase-3 beta (GSK3B, Homo sapiens, UniProt P49841)", "note": "Each line is one published result; the experiments were not run side by side."}
{"SMILES": "C[C@H]1CC[C@H](n2c3cnccc3c3cnc(Nc4ccc5c(n4)CCN(C(=O)CO)C5)nc32)CC1", "effect on": "cell-free assay", "concentration": "1 µM", "endpoint": "remaining signal", "result": "72%"}
{"SMILES": "CCCCC(=O)Nc1ccc(-c2ccc3ncn(CCC)c(=O)c3c2)cn1", "effect on": "binding", "technique": "competition with immobilised ligand", "concentration": "0.5 µM", "endpoint": "remaining binding", "result": "100%"}
{"SMILES": "Cc1cc(O)c(-c2ccc([C@@H](C)CN(C)C)cc2)c2c1[nH]c(=O)c1sccc12", "effect on": "enzyme activity", "mode": "inhibitor", "concentration": "0.1 µM", "setting": "lysate", "endpoint": "inhibition", "result": "-0.958%"}
{"SMILES": "CC(=O)ON=C1C=CC(=C(C#N)c2ccccc2)C=C1", "effect on": "enzyme activity", "mode": "inhibitor", "technique": "ADP detection", "concentration": "2 µM", "endpoint": "activity vs control", "result": "88%"}
{"SMILES": "CN1CCN(C(=O)c2ccc(NC(=O)Nc3ccc(N(C)c4ccnc(Nc5ccc(CS(C)(=O)=O)cc5)n4)cc3)cc2)CC1", "effect on": "binding", "concentration": "1 µM", "endpoint": "remaining binding", "result": "95%"}
{"SMILES": "CC#CC(=O)N1CCC[C@H]1c1nc(-c2ccc(C(=O)Nc3ccccn3)cc2)c2c(N)nccn12", "effect on": "enzyme activity", "mode": "inhibitor", "concentration": "1 µM", "endpoint": "inhibition", "result": "0%"}
{"SMILES": "N#Cc1ccc(NC(=O)Nc2ccccc2)cc1", "effect on": "cell-free assay", "technique": "competition with immobilised ligand", "concentration": "25 µM", "endpoint": "remaining binding", "result": "100%"}
{"SMILES": "C1=C/COCc2cc(ccc2OCCN2CCCC2)Nc2nccc(n2)-c2cccc(c2)COC/1", "effect on": "binding", "concentration": "0.1 µM", "endpoint": "remaining binding", "result": "82%"}
{"SMILES": "C=CC(=O)N1CCC([C@@H]2CCNc3c(C(N)=O)c(-c4ccc(Oc5ccccc5)cc4)nn32)CC1", "effect on": "enzyme activity", "mode": "inhibitor", "concentration": "1 µM", "endpoint": "inhibition", "result": "16%"}
{"SMILES": "CC(C)S(=O)(=O)c1ccc2nccc(Nc3ccc4sc(C5CCCC5)nc4c3)c2c1", "effect on": "enzyme activity", "mode": "inhibitor", "concentration": "1 µM", "endpoint": "activity vs control", "result": "113%"}
{"SMILES": "COc1ccc2oc(-c3ccc4nc(N)oc4c3)c/c(=N\\c3ccccc3NC(=O)CCN)c2c1", "effect on": "binding", "concentration": "1 µM", "endpoint": "remaining binding", "result": "106%"}
